# Screening results (PubChem)
# In the library only some 4.1% were active in any assay of this set; here they are far more common.
# NF-kB neuron act: NF-kB expression increase, human neuronal cells | NF-kB reporter expression; hits give high values | fold change at 12.5 µM | hit rate 1.6% among 190,000 | AID 1239; in the data active = fold change above about 3.3
# FLuc stim CS: affects firefly luciferase, flagging false hits in luciferase stimulation screens | P08659 | ATPlite luciferase biochemical, luminescence, 10 min; 0 = ATP-free wells, 1 = DMSO control | activation factor at 10 µM | 200,000 tested, under 10 active | AID 1027;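 active = luciferase activation factor, scaled between plate controls, of at least 2 with compound at 10 µM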
# Target sequence (P08659 whole entry, looked up): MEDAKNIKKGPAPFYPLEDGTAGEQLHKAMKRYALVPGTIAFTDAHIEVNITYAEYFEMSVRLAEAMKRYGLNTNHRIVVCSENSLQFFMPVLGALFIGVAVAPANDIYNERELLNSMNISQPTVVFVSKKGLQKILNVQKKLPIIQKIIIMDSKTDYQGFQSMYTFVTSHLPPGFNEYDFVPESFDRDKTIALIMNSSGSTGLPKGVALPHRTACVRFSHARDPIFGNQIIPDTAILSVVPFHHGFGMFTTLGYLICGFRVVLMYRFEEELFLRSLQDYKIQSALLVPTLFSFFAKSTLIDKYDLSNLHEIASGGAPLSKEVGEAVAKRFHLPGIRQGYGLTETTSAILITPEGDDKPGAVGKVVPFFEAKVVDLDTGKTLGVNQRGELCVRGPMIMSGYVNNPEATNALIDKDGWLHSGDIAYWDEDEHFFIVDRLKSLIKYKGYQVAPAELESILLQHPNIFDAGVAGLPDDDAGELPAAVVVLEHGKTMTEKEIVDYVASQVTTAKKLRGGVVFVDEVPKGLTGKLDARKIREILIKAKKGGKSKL
#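 System: Luciferase/luciferin detection reagent, cell-free biochemical luciferase assay | Medium: PBS buffer for ATP | Dosing: Test compounds dosed from 2 mM stocks in 100% DMSO | Timing: 10 min at ambient temperature | Signal: Luminescence measurement of luciferase light output | Evaluation: Luciferase activation, seen as luminescence increase over controls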
# STAT1 act: STAT1 signaling activation; NIH 3T3 STAT1-luciferase reporter, IFN-gamma, luminescence; 100% = IFN-gamma alone, no compound; activation (% of control), % at 5.5 µM; AID 932; hit rate 2.6% among 200,000;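 active = activation above the screen-wide mean activation plus 3 SD, cut at about 130% in these data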;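 note: raw ratio to IFN-gamma control signal so 100% means no change and 0% no light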
# APP 5'UTR act: APP 5'UTR luciferase reporter activation. SH-SY5Y APP 5'UTR luciferase reporter, luminescence; zero percent = DMSO vehicle wells. activation, % at 2 µM. hit rate 1% among 190,000. AID 1276;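 active = activation above a set limit, based on mean plus 3 SD of controls, cut at about 140% in these data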
# FLuc inh counter: Photinus pyralis luciferase inhibition counter-screen. ATPLite firefly luciferase biochemical luminescence, 10 min. inhibition, % at 10 µM. hit rate 1.5% among 200,000. AID 1006;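 active = inhibition above about 50% when tested at 10 µM, limit read from the data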
# STAT1 activ conf: STAT1 activation, confirmation assay. shares compounds with STAT1 act. NIH 3T3 STAT1-luciferase reporter, IFN-gamma potentiation, luminescence; 100% = IFN-gamma EC80 alone, no compound. activation (% of control), % at 5.7 µM. hit rate 97% among 1,200. AID 1262;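 active = activation above a set limit carried over from the earlier primary STAT1 screen, cut at about 140% in these data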;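 note: simple ratio to median IFN-gamma plus DMSO wells so 0% means no light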
# NFkB act STAT1ct: activates NF-kappaB, counter-screen to STAT1 activators; hit rate 43% among 1,200; shares compounds with STAT1 act; activation (% of control), % at 5.7 µM; HEK293T NF-kB luciferase reporter, TNF-alpha stimulated, luminescence; 100% = TNF-alpha with vehicle only;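 active = activation above the mean of solvent-only control wells plus 3 SD, set per campaign, cut at about 130% in these data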;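 note: TNF-alpha given at a submaximal dose yielding about 80% of full reporter signal; values are well signal over median control so 100% means no change and 0% no light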
# STAT3 act STAT1c: activates human STAT3, counter-screen to STAT1 activators; shares compounds with STAT1 act; U3A cells STAT3-luciferase reporter, IL-6, luminescence; cells lack STAT1; 100 = IL-6 alone, no compound effect; AID 1316; activation (% of control), % at 5.7 µM; hit rate 46% among 1,200;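 active = activation above the solvent-only control well mean plus 3 SD, set per plate batch, cut at about 110% in these data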;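 note: 0% = no luminescence and 100% = median IL-6 plus DMSO wells; higher means more STAT3 reporter activation so hits are non-selective activators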
# Active calls of the source: *; nt = not tested or not shown.
SMILES,NF-kB neuron act,FLuc stim CS,STAT1 act,APP 5'UTR act,FLuc inh counter,STAT1 activ conf,NFkB act STAT1ct,STAT3 act STAT1c
Cc1ccc(NC(=O)CSc2nnc(-c3cccnc3)n2-c2ccc(C)cc2)cc1,0.84,1.1,95,-5,-10,nt,nt,nt
CC(=O)COc1ccc2c(C)c(-c3ccccc3)c(=O)oc2c1,2.6,0.7,156*,40,32,156*,115,98
Cc1ccc(NC(=O)CCC(=O)NNC(=O)CCc2ccccc2)c(C)c1,1.1,1,107,8,-3,nt,nt,nt
COc1ccc(C(=O)/C=C/NCc2ccc(C)cc2)cc1,nt,nt,117,24,nt,nt,nt,nt
O=C(Nc1ccc(N=Nc2ccccc2)cc1)c1ccccc1Cl,2.3,1,180*,158*,-4,204*,153*,120*
COc1ccc(NC(=O)/C(C#N)=C/c2ccc(Br)o2)cc1,1.6,1,104,6,-1,nt,nt,nt
COc1ccc(-n2nc3ccccc3n2)cc1,1.5,0.9,116,11,8,nt,nt,nt
Cc1ccc2nc(N3C(=O)C(O)=C(C(=O)c4cc5ccccc5o4)C3c3cccs3)sc2c1 (stereo unspecified),3.7*,0.7,154*,160*,29,162*,124,123*
Clc1cccc(NC2=NCCC2)c1,0.96,1.1,98,6,-6,nt,nt,nt
CN1C(=O)CC(N2CCN(C(=O)c3ccccc3)CC2)C1=O (stereo unspecified),1.1,1,104,2,-2,nt,nt,nt
COc1ccc2c(=O)c(-c3ccc4c(c3)OCO4)coc2c1,4.3*,0.3,164*,192*,66*,217*,97,80
O=C(Nc1ccc(N2CCOCC2)c(Cl)c1)c1cccc(F)c1,5.5*,0.8,185*,109,16,193*,135*,118*
Cc1ccc(C(=O)Nc2ccc(CC(=O)O)cc2)o1,1.1,1,98,-2,-2,nt,nt,nt
Cc1nc2cc(NCc3nc4ccccc4n3Cc3ccccc3)ccc2n1C,0.55,0.1,135*,131,87*,nt,nt,nt
COc1ccc(-c2nc3ccccc3nc2-c2ccccc2)cc1,0.87,1,96,7,-4,nt,nt,nt
CC(C)(C)NC(=O)CSc1nncn1NCc1c(Cl)cccc1Cl,0.98,1,85,12,-2,nt,nt,nt
CCc1nc(SCCO)c2oc3ccccc3c2n1,1.2,0.9,112,17,8,nt,nt,nt
CCC(=O)Nc1nc2ccc3sc(C)nc3c2s1,1.5,0.6,168*,79,40,189*,121,143*
COCCCN=Cc1c(C)[nH]n(-c2ccc(Br)c(C)c2)c1=O,2.7,0.8,165*,147*,21,250*,122,80
COC(=O)c1ccccc1N/C=C/C(=O)c1ccc(Br)cc1,1.9,1,123,25,1,nt,nt,nt
Cc1ccc(Nc2cc(C)nn2-c2nc(C)cc(=O)[nH]2)cc1,0.14,1.1,232*,-92,-5,181*,167*,88
CC(=O)C(C)Oc1ccc2c3c(c(=O)oc2c1)CCCCC3 (stereo unspecified),2.1,0.9,119,78,13,nt,nt,nt
COc1ccc(-n2ncc3c(NC(C)C)ncnc32)cc1,4*,0.2,151*,151*,77*,246*,109,96
COCC(C)NC(=S)NCCc1ccc(Cl)cc1Cl (stereo unspecified),0.96,1.1,99,32,-8,nt,nt,nt
COc1ccccc1C(=O)OCC(=O)Nc1ccc(OC(F)F)cc1,1.5,1,101,-4,-4,nt,nt,nt
SMILES,NF-kB neuron act,FLuc stim CS,STAT1 act,APP 5'UTR act,FLuc inh counter,STAT1 activ conf,NFkB act STAT1ct,STAT3 act STAT1c
COc1ccc(CN2CCN(Cc3nc4ccccc4s3)CC2CCO)c(C)c1C (stereo unspecified),0.96,1,96,17,-3,nt,nt,nt
CCN(CC)c1ccc(/C=N/NC(=O)c2c[nH]c3ccccc23)cc1,1.2,0.9,120,17,13,nt,nt,nt
COc1ccccc1OCC(=O)N1CCNC1=O,1.1,1,99,3,-1,nt,nt,nt
CCN(CC)c1ccc2cc(C(=O)Nc3ccccn3)c(=O)oc2c1,3.6*,0.6,154*,97,45,236*,93,93
N/C(=N\OC(=O)COc1ccccc1Cl)c1ccccn1,7.3*,0.7,178*,201*,34,207*,139*,116*
Fc1ccc(/C=N/NC2=Nc3cccc4cccc2c34)cc1,2.2,0.4,167*,167*,58*,201*,137*,153*
COc1ccc(NC(=O)Nc2ccccc2F)c(C)c1,1.2,1,104,10,3,nt,nt,nt
COc1cc(OC)nc(-n2ncc(Br)c(Br)c2=O)n1,1.1,1.1,240*,-94,-6,273*,87,95
CCOc1cccc2cc(-c3csc(NC(=O)CCC(=O)NCCCN4CCC(C)CC4)n3)c(=O)oc12,5.5*,0.9,152*,176*,8,157*,126,124*
COc1ccc(NC(=O)C(=S)NC2CCCCC2)cc1,0.91,0.8,158*,121,24,194*,138*,115*
c1ccc(-c2cn3nc(-c4ccccc4)c(-c4ccccc4)nc3n2)cc1,1.2,1.1,104,10,-7,nt,nt,nt
O=C(c1ccc(Cl)nc1)N1CCc2ccccc2C1,1.5,1,101,-5,-2,nt,nt,nt
Cc1ccc(C)c(N2CCN(CC(=O)Nc3ccc([N+](=O)[O-])cc3C(=O)Nc3ccccc3F)CC2)c1,0.65,1.1,105,6,-7,nt,nt,nt
COc1ccccc1-c1noc(-c2ccccc2)n1,5.6*,0.6,176*,125,44,213*,142*,116*
C=CCSc1nnc2c(n1)[nH]c1c(C)cccc12,2.4,0.8,154*,119,16,176*,118,89
CCc1cccc(NC(=S)N2CCC(c3ccccc3)C2)c1 (stereo unspecified),1.3,0.9,126,25,8,nt,nt,nt
Clc1ccc2c(Cl)c(-c3nnc(-c4ccccc4)o3)sc2c1,nt,nt,104,2,nt,nt,nt,nt
N#C/C(=N\Nc1ccc(F)cc1)C(=N)N1CCCCC1,8.2*,0.5,155*,138*,55*,216*,127,115*
CNC(=O)CSc1nc(SC)ns1,1.5,1,98,1,-4,nt,nt,nt
O=c1cc(-c2ccc(O)cc2)oc2ccccc12,2.6,0.9,154*,39,11,154*,118,125*
